Test results published in ChEMBL document CHEMBL1629583, “Establishment of in vitro susceptibility testing methodologies and comparative activities of piperacillin in combination with the penem {beta}-lactamase inhibitor BLI-489” (2009).
≈ marks a conversion by molar mass, not a printed value.

Assays:
Type in all cases: functional
[1] = test system: Burkholderia cepacia; assay: Antimicrobial activity against Burkholderia cepacia clinical isolate after 18 to 22 hrs by broth microdilution method in presence of beta-lactamase inhibitor BLI-489
In short: (§1)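 CLSI broth microdilution in Mueller-Hinton II broth. Piperacillin serial dilutions were combined with BLI-489 held constant at 4 μg/ml. Inoculum was 10^5 CFU/ml. Plates were incubated 18 to 22 h at 35°C in ambient air. MIC was the lowest concentration completely inhibiting growth seen by the unaided eye. Piperacillin-tazobactam interpretive criteria were applied.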

[2] = test system: Stenotrophomonas maltophilia; assay: Antimicrobial activity against Stenotrophomonas maltophilia clinical isolate after 18 to 22 hrs by broth microdilution method in presence of beta-lactamase inhibitor Tazobactam
In short: (§2)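 Piperacillin-tazobactam was tested by CLSI broth microdilution in Mueller-Hinton II broth against clinical isolates. Inoculum was 10^5 CFU/ml, with 18 to 22 h incubation at 35°C in ambient air. MIC was read as the lowest concentration completely inhibiting visible growth.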

[3] = test system: Stenotrophomonas maltophilia; assay: Antimicrobial activity against Stenotrophomonas maltophilia clinical isolate after 18 to 22 hrs by broth microdilution method in presence of beta-lactamase inhibitor BLI-489
In short: (§3)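 CLSI broth microdilution in Mueller-Hinton II broth. Serial dilutions of piperacillin were tested with BLI-489 held at a constant 4 μg/ml. Inoculum was 10^5 CFU/ml. Plates were incubated 18 to 22 h at 35°C in ambient air. MIC was the lowest concentration giving complete growth inhibition by unaided eye.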

[4] = test system: Pseudomonas aeruginosa; assay: Antimicrobial activity against Pseudomonas aeruginosa clinical isolate after 18 to 22 hrs by broth microdilution method in presence of beta-lactamase inhibitor Tazobactam; in short: as §2
[5] = test system: Haemophilus influenzae; assay: Antimicrobial activity against beta-lactamase-negative Haemophilus influenzae clinical isolate after 18 to 22 hrs by broth microdilution method in presence of beta-lactamase inhibitor Tazobactam
In short: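 […] was used for CLSI broth microdilution with piperacillin-tazobactam. Inoculum was 10^5 CFU/ml, incubated 18 to 22 h at 35°C in ambient air. MIC was the lowest concentration with no growth visible to the unaided eye.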

[6] = test system: Moraxella catarrhalis; assay: Antimicrobial activity against Moraxella catarrhalis clinical isolate after 18 to 22 hrs by broth microdilution method in presence of beta-lactamase inhibitor BLI-489; in short: as §3
[7] = test system: Staphylococcus epidermidis; assay: Antimicrobial activity against methicillin-resistant Staphylococcus epidermidis clinical isolate after 18 to 22 hrs by broth microdilution method in presence of beta-lactamase inhibitor Tazobactam
In short: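 CLSI broth microdilution in Mueller-Hinton II broth. Antibiotic in serial dilution with the β-lactamase inhibitor held at a constant 4 μg/ml. Inoculum 10^5 CFU/ml. Incubated 18 to 22 h at 35°C in ambient air.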

[8] = test system: Enterococcus avium; assay: Antimicrobial activity against Enterococcus avium clinical isolate after 18 to 22 hrs by broth microdilution method in presence of beta-lactamase inhibitor Tazobactam
In short: (§4)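 Piperacillin-tazobactam was tested on recent clinical isolates by CLSI broth microdilution in Mueller-Hinton II broth, with tazobactam at constant 4 μg/ml. Wells held 10^5 CFU/ml and were incubated 18 to 22 h at 35°C in ambient air. MIC was the lowest concentration with no growth visible to the unaided eye.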

[9] = test system: Enterococcus avium; assay: Antimicrobial activity against Enterococcus avium clinical isolate after 18 to 22 hrs by broth microdilution method in presence of beta-lactamase inhibitor BLI-489; in short: as §1
[10] = test system: Bacteroides thetaiotaomicron; assay: Antimicrobial activity against Bacteroides thetaiotaomicron clinical isolate after 18 to 22 hrs by broth microdilution method in presence of beta-lactamase inhibitor Tazobactam
[11] = test system: Bacteroides uniformis; assay: Antimicrobial activity against Bacteroides uniformis clinical isolate after 18 to 22 hrs by broth microdilution method in presence of beta-lactamase inhibitor BLI-489
[12] = test system: Clostridium perfringens; assay: Antimicrobial activity against Clostridium perfringens clinical isolate after 18 to 22 hrs by broth microdilution method in presence of beta-lactamase inhibitor Tazobactam
[13] = test system: Peptostreptococcus anaerobius; assay: Antimicrobial activity against Peptostreptococcus anaerobius clinical isolate after 18 to 22 hrs by broth microdilution method in presence of beta-lactamase inhibitor Tazobactam
[14] = test system: Parvimonas micra; assay: Antimicrobial activity against Peptostreptococcus micros clinical isolate after 18 to 22 hrs by broth microdilution method
[15] = test system: Enterococcus durans; assay: Antimicrobial activity against Enterococcus durans clinical isolate after 18 to 22 hrs by broth microdilution method in presence of beta-lactamase inhibitor Tazobactam; in short: as §4
[16] = test system: Enterococcus gallinarum; assay: Antimicrobial activity against Enterococcus gallinarum clinical isolate after 18 to 22 hrs by broth microdilution method in presence of beta-lactamase inhibitor BLI-489; in short: as §3
[17] = test system: Enterobacter cloacae; assay: Antimicrobial activity against Enterobacter cloacae clinical isolate after 18 to 22 hrs by broth microdilution method in presence of beta-lactamase inhibitor BLI-489; in short: as §1
[18] = test system: Escherichia coli; assay: Antimicrobial activity against class A extended spectrum beta-lactamase- producing Escherichia coli clinical isolate after 18 to 22 hrs by broth microdilution method in presence of beta-lactamase inhibitor Tazobactam
In short: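 CLSI broth microdilution of piperacillin-tazobactam in Mueller-Hinton II broth with serial dilutions. Inoculum was 10^5 CFU/ml. Incubation was 18 to 22 h at 35°C in ambient air. MIC was read as the lowest concentration giving complete inhibition of growth visible to the unaided eye.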

[19] = test system: Klebsiella pneumoniae; assay: Antimicrobial activity against AmpC- producing Klebsiella pneumoniae clinical isolate after 18 to 22 hrs by broth microdilution method in presence of beta-lactamase inhibitor Tazobactam; in short: as §4
[20] = test system: Klebsiella oxytoca; assay: Antimicrobial activity against Klebsiella oxytoca clinical isolate after 18 to 22 hrs by broth microdilution method in presence of beta-lactamase inhibitor BLI-489; in short: as §3
[21] = test system: Morganella morganii; assay: Antimicrobial activity against Morganella morganii clinical isolate after 18 to 22 hrs by broth microdilution method in presence of beta-lactamase inhibitor Tazobactam; in short: as §2
[22] = test system: Providencia stuartii; assay: Antimicrobial activity against Providencia stuartii clinical isolate after 18 to 22 hrs by broth microdilution method in presence of beta-lactamase inhibitor BLI-489; in short: as §3
[23] = test system: Acinetobacter calcoaceticus; assay: Antimicrobial activity against Acinetobacter calcoaceticus clinical isolate after 18 to 22 hrs by broth microdilution method in presence of beta-lactamase inhibitor BLI-489; in short: as §1
[24] = test system: Acinetobacter haemolyticus; assay: Antimicrobial activity against Acinetobacter haemolyticus clinical isolate after 18 to 22 hrs by broth microdilution method in presence of beta-lactamase inhibitor Tazobactam; in short: as §4

## CCN1CCN(C(=O)N[C@@H](C(=O)N[C@@H]2C(=O)N3[C@@H]2SC(C)(C)[C@@H]3C(=O)O)c2ccccc2)C(=O)C1=O [PIPERACILLIN]
[1]
  MIC50: 1 µg/mL
  MIC90: 2 µg/mL
[2]
  MIC: > 128 µg/mL
  MIC50: > 128 µg/mL
  MIC90: > 128 µg/mL
[3]
  MIC50: > 128 µg/mL
  MIC90: > 128 µg/mL
[4]
  MIC50: 16 µg/mL
  MIC90: > 128 µg/mL
[5]
  MIC50: 0.008 µg/mL
  MIC90: 0.03 µg/mL
[6]
  MIC: ≤ 0.004 µg/mL
  MIC50: ≤ 0.004 µg/mL
  MIC90: 0.015 µg/mL
[7]
  MIC50: 1 µg/mL
  MIC90: 8 µg/mL
[8]
  MIC50: 16 µg/mL
  MIC90: 64 µg/mL
[9]
  MIC50: 8 µg/mL
  MIC90: 32 µg/mL
[10]
  MIC50: 4 µg/mL
  MIC90: 8 µg/mL
[11]
  MIC50: 4 µg/mL
  MIC90: 8 µg/mL
[12]
  MIC: ≤ 0.015 µg/mL
  MIC50: ≤ 0.015 µg/mL
  MIC90: 0.03 µg/mL
[13]
  MIC: ≤ 0.015 µg/mL
  MIC50: ≤ 0.015 µg/mL
  MIC90: ≤ 0.015 µg/mL
[14]
  MIC50: 0.12 µg/mL (≈ 0.232 µM)
  MIC90: 0.25 µg/mL (≈ 0.483 µM)
[15]
  MIC50: 4 µg/mL
  MIC90: 16 µg/mL
[16]
  MIC50: 2 µg/mL
  MIC90: 8 µg/mL
[17]
  MIC50: 2 µg/mL
  MIC90: 16 µg/mL
[18]
  MIC50: 16 µg/mL
  MIC90: 32 µg/mL
[19]
  MIC50: 32 µg/mL
  MIC90: > 128 µg/mL
[20]
  MIC50: 2 µg/mL
  MIC90: 8 µg/mL
[21]
  MIC50: 0.5 µg/mL
  MIC90: 1 µg/mL
[22]
  MIC50: 1 µg/mL
  MIC90: 8 µg/mL
[23]
  MIC50: > 128 µg/mL
  MIC90: > 128 µg/mL
[24]
  MIC50: ≤ 0.12 µg/mL
  MIC90: 32 µg/mL
